Reference: ChEMBL document CHEMBL1142895, “Discovery of a new insecticide lead by optimizing a target-diverse scaffold: tetrazolinone derivatives” (2007)
Active and inactive are the calls of the source. The calls are words filed in the database; no cut-off is given here.

Legend:
[1] = test system: Brassica rapa subsp. oleifera; experiment: Inhibition of root growth of Brassica campestris at 100 mg/L; type: functional
How it was run: (§1)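 Seeds of each species were grown in Petri dishes with 10 seeds per dish, at 28 °C, 70–80% RH, 16:8 h light:dark photoperiod and 3000 lx light for 5 days. Root and stem lengths were measured for the 10 seeds and averaged. Each test and its controls were run in three replicates, and the data were given probit analysis.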

Triticum aestivum [2] = experiment: Inhibition of stem growth of Triticum aestivum at 100 mg/L; type: functional; how it was run: as §1
Sorghum bicolor [3] = experiment: Inhibition of root growth of Sorghum bicolor at 100 mg/L; type: functional; how it was run: as §1
Echinochloa crus-galli [4] = experiment: Herbicidal activity against Echinochloa crus-galli at 450 g ai/ha in greenhouse in vivo test; type: functional, organism-based
Tetranychus cinnabarinus = experiment: Insecticidal activity against Tetranychus cinnabarinus at 250 mg/L; type: functional
How it was run: (§2)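 Groups of 10 of each species were placed in glass Petri dishes and sprayed with test solution using a Potter sprayer. After air-drying, they were held under normal rearing conditions. Mortality at 72 h was taken from the number and size of live larvae relative to untreated controls.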

Radish [5] = experiment: Inhibition of stem growth of Raphanus sativus at 100 mg/L; type: functional; how it was run: as §1
Cucumis sativus [6] = experiment: Herbicidal activity against Cucumis sativus at 450 g ai/ha in greenhouse in vivo test; type: functional, organism-based
Triticum aestivum [7] = experiment: Herbicidal activity against Triticum aestivum at 450 g ai/ha in greenhouse in vivo test; type: functional, organism-based
[8] = test system: Brassica rapa subsp. oleifera; experiment: Herbicidal activity against Brassica campestris at 450 g ai/ha in greenhouse in vivo test; type: functional, organism-based
Radish [9] = experiment: Inhibition of root growth of Raphanus sativus at 100 mg/L; type: functional; how it was run: as §1
Echinochloa crus-galli [10] = experiment: Inhibition of stem growth of Echinochloa crus-galli at 100 mg/L; type: functional; how it was run: as §1
Sorghum bicolor [11] = experiment: Inhibition of stem growth of Sorghum bicolor at 100 mg/L; type: functional; how it was run: as §1
Triticum aestivum [12] = experiment: Inhibition of root growth of Triticum aestivum at 100 mg/L; type: functional; how it was run: as §1
Cucumis sativus [13] = experiment: Inhibition of stem growth of Cucumis sativus at 100 mg/L; type: functional; how it was run: as §1
Sorghum bicolor [14] = experiment: Herbicidal activity against Sorghum bicolor at 450 g ai/ha in greenhouse in vivo test; type: functional, organism-based
Echinochloa crus-galli [15] = experiment: Inhibition of root growth of Echinochloa crus-galli at 100 mg/L; type: functional; how it was run: as §1
Aphis = experiment: Insecticidal activity against Aphis medicagini at 250 mg/L; type: functional; how it was run: as §2
[16] = test system: Brassica rapa subsp. oleifera; experiment: Inhibition of stem growth of Brassica campestris at 100 mg/L; type: functional; how it was run: as §1
Radish [17] = experiment: Herbicidal activity against Raphanus sativus at 450 g ai/ha in greenhouse in vivo test; type: functional, organism-based
Cucumis sativus [18] = experiment: Inhibition of root growth of Cucumis sativus at 100 mg/L; type: functional; how it was run: as §1

SMILES	inhibition at 100 µg/mL [1] [%]	inhibition at 100 µg/mL (Triticum aestivum [2]) [%]	inhibition at 100 µg/mL (Sorghum bicolor [3]) [%]	Activity (Echinochloa crus-galli [4])	Activity (Tetranychus cinnabarinus) [%]	inhibition at 100 µg/mL (Radish [5]) [%]	Activity (Cucumis sativus [6])	Activity (Triticum aestivum [7])	Activity [8]	inhibition at 100 µg/mL (Radish [9]) [%]	inhibition at 100 µg/mL (Echinochloa crus-galli [10]) [%]	inhibition at 100 µg/mL (Sorghum bicolor [11]) [%]	inhibition at 100 µg/mL (Triticum aestivum [12]) [%]	inhibition at 100 µg/mL (Cucumis sativus [13]) [%]	Activity (Sorghum bicolor [14])	inhibition at 100 µg/mL (Echinochloa crus-galli [15]) [%]	Activity (Aphis) [%]	inhibition at 100 µg/mL [16] [%]	Activity (Radish [17])	inhibition at 100 µg/mL (Cucumis sativus [18]) [%]
CCCCCCCCSc1nnc(Cn2nnn(-c3ccc(Cl)cc3)c2=O)o1	0	0	0	inactive	2.9	0	inactive	inactive	inactive	0	0	0	0	0	inactive	0	3.3	0	inactive	0
C=CCn1nnn(-c2ccc(Cl)cc2)c1=O	50	80	60	inactive	4.3	80	inactive	inactive	inactive	80	50	60	80	30	inactive	0	3.3	50	inactive	40
C=CCSc1nnc(Cn2nnn(-c3ccc(Cl)cc3)c2=O)s1	60	40	60	inactive	72.9	40	inactive	inactive	inactive	40	70	0	50	0	inactive	60	0	40	inactive	0
CCCCCCCCSc1nnc(Cn2nnn(-c3ccc(Cl)cc3)c2=O)s1	40	0	50	inactive	2.9	0	inactive	inactive	inactive	40	0	0	30	0	inactive	40	0	0	inactive	30
C=CCSc1nnc(Cn2nnn(-c3ccc(Cl)cc3)c2=O)o1	80	0	0	inactive	96.8	60	inactive	inactive	inactive	60	0	0	0	50	inactive	0	5	70	inactive	60
CSc1nnc(Cn2nnn(-c3ccc(Cl)cc3)c2=O)s1	0	50	60	inactive	0	50	inactive	inactive	inactive	50	0	40	60	60	inactive	30	5.7	70	inactive	40
